Columns and labels:
[1] = target: Matrix metalloproteinase-9 (Homo sapiens, UniProt P14780); experiment: In vitro inhibition of human matrix metalloprotease-9
Outline: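 Full-length PMNL pro-gelatinase from human plasma buffy coat, activated with trypsin for 10 min at 37 °C, then trypsin inactivated with TKI. […] Buffer 50 mM HEPES pH 7.0, 10 mM CaCl2, 0.02% PEG 8000, 2% DMSO, 25 °C. Inhibitor 0.005-15 µM, 30 min preincubation, triplicate. Ki from logistic IC50 by the Horovitz-Levitski method.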

[2] = target: Collagenase 3 (Homo sapiens, UniProt P45452); experiment: In Vitro inhibitory activity against the catalytic domain of the matrix metalloprotease-13
[3] = target: Neutrophil collagenase (Homo sapiens, UniProt P22894); experiment: Inhibitory activity against matrix metalloprotease-8
Sequence of Neutrophil collagenase (P22894 whole entry, the tested form may be a part): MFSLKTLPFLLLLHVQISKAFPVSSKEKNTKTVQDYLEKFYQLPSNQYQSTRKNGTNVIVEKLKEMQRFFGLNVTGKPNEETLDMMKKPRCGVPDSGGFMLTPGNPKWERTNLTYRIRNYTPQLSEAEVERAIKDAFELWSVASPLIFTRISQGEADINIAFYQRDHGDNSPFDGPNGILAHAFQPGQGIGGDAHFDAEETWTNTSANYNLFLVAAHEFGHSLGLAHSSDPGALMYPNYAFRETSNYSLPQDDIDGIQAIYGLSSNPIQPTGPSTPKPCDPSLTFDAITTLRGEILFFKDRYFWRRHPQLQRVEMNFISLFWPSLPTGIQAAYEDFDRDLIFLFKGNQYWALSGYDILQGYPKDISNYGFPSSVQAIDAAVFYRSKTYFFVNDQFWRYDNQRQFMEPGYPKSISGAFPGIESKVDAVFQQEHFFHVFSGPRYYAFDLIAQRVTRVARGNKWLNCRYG

[4] = target: T1, Matrix metalloproteinase-14 (Homo sapiens, UniProt P50281); experiment: In vitro inhibitory activity against the catalytic domain of human matrix metalloprotease-14
Outline: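 E. coli-expressed human MMP-14 catalytic domain, activated by autocatalysis, at 0.3-5 nM. Assay buffer 50 mM HEPES pH 7.0, 10 mM CaCl2, 0.02% PEG 8000, 2% DMSO, 25 °C. […] Fluorescence ex 330/em 405 nm, triplicate. Ki derived from four-parameter logistic IC50 (Horovitz-Levitski).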

[5] = target: 72 kDa type IV collagenase (Homo sapiens, UniProt P08253)
Sequence of 72 kDa type IV collagenase (P08253 whole entry, the tested form may be a part): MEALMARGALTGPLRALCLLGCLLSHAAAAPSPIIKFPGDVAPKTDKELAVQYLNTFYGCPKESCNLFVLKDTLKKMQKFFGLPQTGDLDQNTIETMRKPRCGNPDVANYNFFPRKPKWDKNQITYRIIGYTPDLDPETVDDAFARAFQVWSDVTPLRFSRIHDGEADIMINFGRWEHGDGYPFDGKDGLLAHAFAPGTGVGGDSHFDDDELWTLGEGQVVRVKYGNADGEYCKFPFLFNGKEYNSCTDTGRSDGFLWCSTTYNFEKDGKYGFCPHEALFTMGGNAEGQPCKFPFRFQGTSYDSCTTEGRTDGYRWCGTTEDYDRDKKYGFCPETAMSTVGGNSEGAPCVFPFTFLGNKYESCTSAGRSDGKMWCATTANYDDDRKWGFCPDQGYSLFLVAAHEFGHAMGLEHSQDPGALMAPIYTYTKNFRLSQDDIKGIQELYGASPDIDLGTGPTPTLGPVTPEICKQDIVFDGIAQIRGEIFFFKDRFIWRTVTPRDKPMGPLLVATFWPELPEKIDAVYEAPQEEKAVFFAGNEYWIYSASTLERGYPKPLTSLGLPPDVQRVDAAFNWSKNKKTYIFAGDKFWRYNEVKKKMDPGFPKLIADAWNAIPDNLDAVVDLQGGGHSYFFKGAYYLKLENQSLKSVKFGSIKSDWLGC

[6] = target: Macrophage metalloelastase (Homo sapiens, UniProt P39900); experiment: In Vitro inhibitory activity against the catalytic domain of the matrix metalloprotease-12
Sequence of Macrophage metalloelastase (P39900 whole entry, the tested form may be a part): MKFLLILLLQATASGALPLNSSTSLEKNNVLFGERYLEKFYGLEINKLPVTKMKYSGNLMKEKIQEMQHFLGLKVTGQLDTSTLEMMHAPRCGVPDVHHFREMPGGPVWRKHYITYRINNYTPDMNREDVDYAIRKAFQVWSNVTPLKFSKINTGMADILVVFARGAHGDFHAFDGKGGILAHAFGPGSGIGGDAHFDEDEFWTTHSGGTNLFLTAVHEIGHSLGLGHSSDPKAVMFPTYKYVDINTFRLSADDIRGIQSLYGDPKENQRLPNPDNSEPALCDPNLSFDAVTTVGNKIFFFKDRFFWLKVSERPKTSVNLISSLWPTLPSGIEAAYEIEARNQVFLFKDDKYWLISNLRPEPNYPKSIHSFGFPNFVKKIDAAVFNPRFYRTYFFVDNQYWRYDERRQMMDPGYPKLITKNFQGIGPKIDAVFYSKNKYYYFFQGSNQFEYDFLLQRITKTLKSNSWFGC
Outline: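 Human MMP-12 catalytic domain, expressed in E. coli as inclusion bodies, renatured and affinity-purified. FRET assay in 50 mM HEPES/NaOH pH 7.0, 10 mM CaCl2, 0.02% PEG 8000, 2% DMSO, 25 °C. […] Inhibitor at 0.005-15 µM, 30 min preincubation, ex 330/em 405 nm, triplicate. Four-parameter logistic IC50, then Ki by the Horovitz-Levitski method.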

[7] = target: T1, Matrix metalloproteinase-14; experiment: In vitro inhibitory activity against the ectodomain of the human matrix metalloprotease-14
Outline: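 Ectodomain of human MMP-14 (ΔTM) expressed in Pichia pastoris. […] Buffer 50 mM HEPES pH 7.0, 10 mM CaCl2, 0.02% PEG 8000, 2% DMSO, 25 °C. Inhibitor 0.005-15 µM, 30 min preincubation, ex 330/em 405 nm, triplicate. Ki from logistic-fit IC50 by the Horovitz-Levitski method.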

[8] = target: T2, Interstitial collagenase (Homo sapiens, UniProt P03956); experiment: In vitro inhibitory activity against full-length human matrix metalloprotease-1
T2 sequence (P03956 whole entry): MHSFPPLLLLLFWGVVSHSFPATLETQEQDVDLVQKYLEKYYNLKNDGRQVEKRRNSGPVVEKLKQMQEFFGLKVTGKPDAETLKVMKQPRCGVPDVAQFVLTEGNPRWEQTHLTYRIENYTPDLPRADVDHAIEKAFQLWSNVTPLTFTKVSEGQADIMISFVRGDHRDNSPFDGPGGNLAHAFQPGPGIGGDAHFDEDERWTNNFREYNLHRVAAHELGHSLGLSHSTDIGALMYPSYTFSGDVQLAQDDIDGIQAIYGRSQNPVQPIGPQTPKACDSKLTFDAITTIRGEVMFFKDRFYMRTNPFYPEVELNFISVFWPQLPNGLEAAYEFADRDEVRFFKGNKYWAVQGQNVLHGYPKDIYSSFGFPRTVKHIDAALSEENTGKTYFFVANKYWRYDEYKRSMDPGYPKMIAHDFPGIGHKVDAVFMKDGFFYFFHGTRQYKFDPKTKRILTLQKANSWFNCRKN

[9] = target: T1, Matrix metalloproteinase-14; experiment: Inhibition of matrix metalloprotease-14

Sequence of Matrix metalloproteinase-9 (P14780 whole entry): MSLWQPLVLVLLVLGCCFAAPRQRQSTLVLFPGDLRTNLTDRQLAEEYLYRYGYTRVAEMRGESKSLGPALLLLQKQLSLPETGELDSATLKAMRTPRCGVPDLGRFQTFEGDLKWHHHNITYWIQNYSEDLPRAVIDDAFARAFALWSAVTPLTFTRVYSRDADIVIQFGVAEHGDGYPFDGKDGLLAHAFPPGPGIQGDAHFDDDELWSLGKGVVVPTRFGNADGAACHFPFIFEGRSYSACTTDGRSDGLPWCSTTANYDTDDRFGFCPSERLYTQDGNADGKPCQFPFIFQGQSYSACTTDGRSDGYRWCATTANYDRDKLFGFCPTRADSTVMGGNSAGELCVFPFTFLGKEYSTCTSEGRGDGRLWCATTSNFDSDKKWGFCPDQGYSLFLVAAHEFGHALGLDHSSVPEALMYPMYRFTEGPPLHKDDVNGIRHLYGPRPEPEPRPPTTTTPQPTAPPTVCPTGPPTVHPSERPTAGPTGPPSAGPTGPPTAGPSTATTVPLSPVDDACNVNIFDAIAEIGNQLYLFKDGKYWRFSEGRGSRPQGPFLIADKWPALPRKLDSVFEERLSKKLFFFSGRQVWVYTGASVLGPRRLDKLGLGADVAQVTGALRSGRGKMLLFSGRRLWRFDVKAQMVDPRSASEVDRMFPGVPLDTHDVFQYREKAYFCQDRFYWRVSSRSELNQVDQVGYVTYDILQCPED

Structure (SMILES) | Ki [1] [nM] | Ki [2] [nM] | Ki [3] [nM] | Ki [4] [nM] | Ki [5] [nM] | Ki [6] [nM] | Ki [7] [nM] | Ki [8] [nM] | Ki [9] [nM]
C[C@H](NS(=O)(=O)c1ccccc1)C(=O)NC1=NN=C(C23CC4CC(CC(C4)C2)C3)CS1 | > 15000 | > 15000 | > 15000 | 3070 | > 15000 | 410 |  |  | 
Cc1ccc(C2=NN=C(NC(=O)[C@@H](C)NS(=O)(=O)c3ccccc3)SC2)cc1 | 210 | 320 | 220 | 290 | 440 | 90 | 150 | 460 | 
C[C@@H](NS(=O)(=O)c1ccccc1)C(=O)NC1=NN=C(c2ccc(Cl)cc2)CS1 | 80 | 140 | 150 |  | 500 | 320 | 210 | 210 | 50
C[C@H](NS(=O)(=O)c1ccccc1)C(=O)NC1=NN=C(c2ccc(F)cc2)CS1 | 160 | 650 |  | 440 | 450 | 280 |  | 440 | 
CC(C)[C@H](NS(=O)(=O)c1ccccc1)C(=O)NC1=NN=C(c2ccc(Cl)cc2)CS1 | 200 | > 15000 | 780 | 740 | 880 | 380 |  |  | 
Cc1ccc(C2=NN=C(NC(=O)[C@H](C)NS(=O)(=O)c3ccccc3)SC2)cc1 | 160 | 620 | 300 | 380 | 410 | 110 |  |  | 
C[C@H](NS(=O)(=O)c1ccccc1)C(=O)NC1=NN=C(c2ccc(C(F)(F)F)cc2)CS1 | 240 | 570 | 260 | 580 |  | 300 | 390 | 430 | 
CC(C)(NS(=O)(=O)c1ccccc1)C(=O)NC1=NN=C(c2ccc(Cl)cc2)CS1 | 90 | 180 | 480 | 150 | 80 | 200 | 110 | 300 | 
C[C@H](NS(=O)(=O)c1cccs1)C(=O)NC1=NN=C(c2ccc(Cl)cc2)CS1 | 800 | 3810 | 60 | 250 | 550 | 360 |  |  | 
C[C@H](NS(=O)(=O)c1ccccc1)C(=O)NC1=NN=C(c2ccc(Br)cc2)CS1 | 160 | 370 | 110 |  | 270 | 440 |  |  | 340
C[C@@H](NS(=O)(=O)c1ccccc1)C(=O)NC1=NN=C(c2ccc(Br)cc2)CS1 | 40 | 130 | 210 |  | 150 | 340 | 180 | 420 | 200
C[C@H](NS(=O)(=O)Cc1ccccc1)C(=O)NC1=NN=C(c2ccc(Cl)cc2)CS1 | 40 | 120 | 200 | 190 | 90 | 480 | 180 | 360 | 
C[C@H](NS(=O)(=O)c1ccccc1)C(=O)NC1=NN=C(c2ccc(Cl)cc2)CS1 | 60 | 180 | 730 | 100 | 140 | 520 | 210 | 650 | 
C[C@@H](NS(=O)(=O)c1ccccc1)C(=O)NC1=NN=C(c2ccc(C#N)cc2)CS1 | 80 | 210 | 230 |  | 210 | 360 | 400 | 400 | 240
C[C@H](NS(=O)(=O)c1ccccc1)C(=O)NC1=NN=C(c2ccc(Cl)s2)CS1 | 170 | 470 | 180 | 320 | 1870 | 240 | 200 | 450 | 
C[C@H](NS(=O)(=O)c1ccccc1)C(=O)NC1=NN=C(c2ccc([N+](=O)[O-])cc2)CS1 | 130 | 260 | 170 | 290 | 300 | 280 |  | 260 | 
C[C@@H](NS(=O)(=O)c1ccccc1)C(=O)NC1=NN=C(c2ccc(F)cc2)CS1 | 50 | 300 |  | 390 | 340 | 350 | 330 | 630 | 
COc1ccc(C2=NN=C(NC(=O)[C@H](C)NS(=O)(=O)c3ccccc3)SC2)cc1 | 320 | 1330 | 180 | 590 |  | 340 |  | 580 | 
C[C@H](NS(=O)(=O)c1ccccc1)C(=O)NC1=NN=C(c2ccc(C#N)cc2)CS1 | 80 | 250 | 220 |  | 240 | 370 | 400 | 390 | 240
CC(C)[C@@H](NS(=O)(=O)c1ccccc1)C(=O)NC1=NN=C(c2ccc(Cl)cc2)CS1 | > 15000 | > 15000 | 4370 | 590 | 850 | 350 | 330 | 550 | 

— ChEMBL document CHEMBL1134615, “Structure-based design and synthesis of potent matrix metalloproteinase inhibitors derived from a 6H-1,3,4-thiadiazine scaffold” (J Med Chem, 2001)
